From PubChem
This excerpt belongs to a sample that is enriched for hits.
GSK3A inh = blockers of GSK3A enzyme activity – biochemical, luminescence, cell-free homogeneous, HTS, primary screen. Glycogen synthase kinase-3 alpha (Homo sapiens), P49840. GSK-3 alpha kinase, ADP-Glo luminescence, 60 min. inhibition, % at 10 µM. 320,000 tested, 0.1% active. AID 2650, 2010;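 active = more than half of replicates show inhibition above 20%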;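 also: GST-tagged GSK-3 alpha with peptide substrate and 25 µM ATP; 0% = DMSO neutral wells and 100% = GW8510 positive control wells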
Dyrk1A ADPGlo = rat Dyrk1A kinase inhibitors, primary screen, biochemical, single point, plate reader; ADP-Glo luminescence, NFATc1 peptide; inhibition, % at 12.5 µM; 310,000 tested, 0.43% active; in the data active = inhibition above about 50%;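 also: plate controls were vehicle with enzyme for no effect and no enzyme for full effect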
GSK3beta inhib = human GSK3beta kinase inhibitors, primary screen, biochemical, cell-free homogeneous, HTS | 300,000 tested, 0.038% active | GST-GSK3beta kinase, ADP-Glo luminescence, 60 min; hits give low values | activity score (negative = inhibition), % at 10 µM | AID 2097, 2009;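 active = more than half of replicate wells score below -50%, meaning over 50% inhibition versus plate controls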;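 also: 0% = median DMSO wells and -100% = median GW8510 positive control wells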
Target sequence (P49841 whole entry, looked up): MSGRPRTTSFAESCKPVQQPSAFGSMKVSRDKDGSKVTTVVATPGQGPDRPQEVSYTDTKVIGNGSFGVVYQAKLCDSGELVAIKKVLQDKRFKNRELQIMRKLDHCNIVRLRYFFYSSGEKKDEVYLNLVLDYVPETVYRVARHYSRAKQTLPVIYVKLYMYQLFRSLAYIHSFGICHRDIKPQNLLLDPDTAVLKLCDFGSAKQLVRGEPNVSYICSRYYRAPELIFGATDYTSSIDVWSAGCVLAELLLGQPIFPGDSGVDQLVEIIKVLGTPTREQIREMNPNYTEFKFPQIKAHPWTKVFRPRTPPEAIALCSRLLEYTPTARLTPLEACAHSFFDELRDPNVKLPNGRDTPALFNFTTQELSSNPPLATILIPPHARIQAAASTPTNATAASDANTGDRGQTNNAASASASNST
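Assay system: GST-tagged human GSK3beta kinase, cell-free; Input: 1.6 ng GSK3beta; Medium: Tris/MgCl2 kinase buffer; Timing: 60 min enzyme reaction, room temperature; Signal: ADP-Glo luminescence quantifying ADP generated by kinase; Evaluation: score relative to plate controls; Benchmarks: DMSO neutral wells and GW8510 at 20 µM as positive.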
STK33 inh = inhibitors of purified STK33 kinase, primary screen, biochemical, ADP-Glo luminescence, homogeneous, cell-free; MBP phosphorylation; inhibition, % at 10 µM; 320,000 tested, 0.073% active;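 active = inhibition at or above 25%, using the most active replicate where run in duplicate; inactive = inhibition below 25%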
An asterisk follows results filed as active; nt = not tested or not shown.

SMILES | GSK3A inh | Dyrk1A ADPGlo | GSK3beta inhib | STK33 inh
CN(C)c1nc2sc3c(c2c(=O)n1C)CC(C)(C)OC3 | 2 | 1 | 6 | 38*
Cc1ccc(CNC(=O)COC(=O)c2cccnc2Cl)cc1 | 0 | 3 | nt | -2
CCN(CC)CCNC(=O)c1ccc(NC(=O)C2CCN(c3ncnc4sc(C)c(C)c34)CC2)cc1 | 53* | 32 | 3 | 3
CC(C)(C)C1=NN=C2c3ccccc3C(=O)C21 (stereo unspecified) | 10 | 1 | -3 | 30*
Cc1nn(C)cc1/C=C/C(=O)c1ccc(O)cc1 | 6 | 10 | -1 | 31*
COc1cccc(C(=O)NCCCN2CCN(CCCNC(=O)c3cccc(OC)c3)CC2)c1 | 1 | -5 | -1 | 0
CCOC(=O)c1nnn(-c2nonc2N)c1-c1ccc(OCC)cc1 | 50* | 27 | -35 | 0
Cc1cc(C=O)c(C)n1-c1cccc(C(=O)O)c1 | -2 | -2 | 4 | -1
Cc1ccnc(NC(=O)C(C)n2cc([N+](=O)[O-])cn2)c1 (stereo unspecified) | 25 | nt | -74* | -2
O=S(=O)(O)c1cc(O)c2c(O)c(N=Nc3cc(Cl)ccc3O)c(S(=O)(=O)O)cc2c1 | 9 | 10 | -1 | 5
COCc1cc(CNC(=O)C2CCC(=O)N(Cc3ccccc3F)C2)[nH]n1 (stereo unspecified) | -2 | -3 | 2 | -2
CCC(C)NC(=O)C1CCCN(S(=O)(=O)c2ccc3c(c2)CC(C)N3C(C)=O)C1 (stereo unspecified) | 0 | -4 | 0 | -1
COc1ccc(C(=O)c2oc3ccc(OC)cc3c2N)cc1 | -1 | -4 | -1 | 0
CC(=O)OC[C@H]1O[C@@H](Oc2cc(O)cc3oc(-c4ccc(O)cc4)cc(=O)c23)[C@H](O[C@@H]2O[C@@H](C)[C@H](O)[C@@H](O)[C@H]2O)[C@@H](O)[C@@H]1O | -1 | 8 | nt | 6
COc1ccc(-c2nc(-c3ccccn3)no2)cc1 | 33 | 35 | -20 | 29*
CN(Cc1c(C(=O)N/N=C/c2ccc(O)cc2)nnn1-c1nonc1N)c1ccccc1 | 75* | 37 | 2 | 6
CCOc1cc(C2C3=C(CC(C)(C)CC3=O)Nc3n[nH]c(C)c32)ccc1O (stereo unspecified) | 94* | -2 | -61* | -1
O=C(O)c1ccc(S(=O)(=O)/N=C2\C=C(Nc3ccccc3F)C(=O)c3ccccc32)cc1 | 20 | 57* | -12 | 19
CC(C)CNc1nc(N)c([N+](=O)[O-])c(NC2CCCCC2)n1 | 1 | -2 | 1 | 0
Cc1cc(-c2ccc(N=Nc3c(S(=O)(=O)O)cc4cc(S(=O)(=O)O)cc(N)c4c3O)c(C)c2)ccc1N=Nc1c(S(=O)(=O)O)cc2cc(S(=O)(=O)O)cc(N)c2c1O | 32 | nt | nt | 66*
CCOC(=O)Cc1nnc(NC(=O)COc2ccc(OC)cc2)s1 | -1 | nt | 0 | 0
CCn1c2ccc(C)cc2c2nc3cc(C(=O)O)ccc3nc21 | 28 | 28 | -5 | 57*
COc1ccc2oc3cc(C)[n+]([O-])c(-c4ccc(C)cc4)c3c2c1 | 53* | 21 | -55* | 1
CCOc1cccc(-c2c(C(=O)N/N=C/c3ccncc3)nnn2-c2nonc2N)c1 | 48 | 60* | 5 | 2
CC(=O)Nc1cc(OC(C)=O)c2nonc2c1OC(C)=O | 68* | nt | nt | 2
SMILES | GSK3A inh | Dyrk1A ADPGlo | GSK3beta inhib | STK33 inh
COc1cccc(/C=C2/Sc3ccc(C(=O)NCCCN4CCCC4)cc3NC2=O)c1 | 84* | 20 | -83* | 11
Nc1nc(NCCCN2CCOCC2)nc(Nc2cccc(F)c2)c1[N+](=O)[O-] | 57* | 38 | -71* | -3
COc1cc(/C(C)=N/NC(=O)c2nnn(-c3nonc3N)c2-c2cccs2)ccc1O | -1 | nt | -2 | -1
O=C(COC(=O)CCc1ccc(S(=O)(=O)N2CCOCC2)cc1)Nc1ccccc1OC(F)F | -1 | 0 | nt | -1
CCN1CCN(C(CC(C)C)c2nnnn2CS(=O)(=O)c2ccc(C)cc2)CC1 (stereo unspecified) | -8 | -2 | -1 | 0
Oc1cc(O)cc(/C=C/c2ccc(O)c(O)c2)c1 | 28 | 69* | nt | 50*
O=C(CSc1nnc(SCc2ccccc2)s1)N/N=C/c1ccc(C(=O)O)cc1 | 53* | 2 | -16 | -1
CCC(C)Nc1nc(N)c([N+](=O)[O-])c(NCCO)n1 (stereo unspecified) | 73* | 13 | -1 | 1
Brc1cccc(CSc2nnc(-c3ccncc3)o2)c1 | 59* | 26 | -70* | 2
Cc1ccc2c(c1)COc1c3ccc(C(=O)N4CCCCC4)cc3nn1-2 | -5 | -5 | -3 | -1
